Laboratory results published in ChEMBL document CHEMBL1155568, “Biological characterization of fusapyrone and deoxyfusapyrone, two bioactive secondary metabolites of Fusarium semitectum” (J Nat Prod, 2000).
Active and inactive are the calls of the source. No cut-off for these calls is given here.

How the values were obtained:
Aspergillus fumigatus [1] = test: Antifungal activity against Aspergillus fumigatus 1 after 24 hrs by broth micromethod assay; assay type: functional
Procedure, shortened: (§1)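 Broth microdilution in YNB with 0.5% glucose, phosphate buffer pH 7, using ten 2-fold dilutions (50-0.097 µg/mL). Inoculum from 24-48 h Sabouraud agar cultures, final 5 × 10^2 cells for C. albicans and C. kefyr, 5 × 10^3 cells/conidia for C. glabrata, Cryptococcus neoformans and Aspergillus. Incubated at 35 °C up to 72 h, read every 24 h. MIC is the complete absence of growth versus medium controls.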

Pichia kluyveri = test: Antifungal activity against Pichia kluyveri ITEM 1649 at 15 ug/disk by paper disk method; assay type: functional
Procedure, shortened: (§2)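 Agar overlay disk diffusion on plant-derived filamentous fungi and yeasts: 0.7% water-agar seeded with 10^4 conidia/mL or a yeast cell suspension, poured over PDA. 6-mm cellulose disks were loaded from methanolic solutions and air-dried, with nystatin as comparator. Plates ran 24-72 h at 25 °C; inhibition halo was measured over three disks. Agar beneath disks was subcultured on PDA to separate fungicidal from fungistatic, scored in four classes; run twice, averaged.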

Candida maltosa = test: Antifungal activity against Candida maltosa ITEM 1639 at 15 ug/disk by paper disk method; assay type: functional; settings: read-out: IZ
Procedure, shortened: (§3)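 Agar diffusion: a 0.7% water-agar overlay carrying 10^4 conidia/mL (or yeast cells) is poured on PDA. 6-mm cellulose disks loaded with methanolic compound at 5 or 15 µg/disk are air-dried and applied, with nystatin as comparator. Plates incubated 24-72 h at 25 °C; inhibition halo diameter read from three disks. Agar under each disk is subcultured on PDA to score fungicidal/fungistatic effect. Experiment run twice and averaged.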

Nakaseomyces glabratus [2] = test: Antifungal activity against Candida glabrata 12 after 24 hrs by broth micromethod assay; assay type: functional; procedure, shortened: as §1
Cryptococcus neoformans [3] = test: Antifungal activity against Cryptococcus neoformans 14 after 24 hrs by broth micromethod assay; assay type: functional; procedure, shortened: as §1
Aspergillus niger [4] = test: Antifungal activity against Aspergillus niger 2 after 48 hrs by broth micromethod assay; assay type: functional; procedure, shortened: as §1
Saccharomyces cerevisiae = test: Antifungal activity against Saccharomyces cerevisiae ITEM 1633 at 15 ug/disk by paper disk method; assay type: functional; settings: read-out: IZ; procedure, shortened: as §2
Solanum lycopersicum [5] = test: Phytotoxicity against tomato assessed as seedling germination; assay type: organism-based; settings: in vivo
Procedure, shortened: (§4)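 Tomato seeds were surface-sterilized in 4% NaClO for 10 min and pregerminated 3 days in the dark. They were then placed 10 per dish on filter paper wetted with 2 mL of compound in 1% MeOH (10^-4 or 10^-5 M) and held 4 days at 25 °C under a 12-h photoperiod. Shoot and rootlet lengths were measured against control; done in triplicate, repeated once.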

Alternaria alternata [6] = test: Antifungal activity against Alternaria alternata ITEM 750 at 15 ug/disk by paper disk method; assay type: functional; settings: read-out: IZ; procedure, shortened: as §3
Solanum lycopersicum [7] = test: Phytotoxicity in tomato stem assessed as chlorosis in the leaf at 10^-3 M by tomato cutting assay; assay type: organism-based; settings: in vivo, 1000 µM
Procedure, shortened: (§5)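 Young greenhouse tomato plants were cut, and the stems were immersed in toxin solutions (MeOH stock diluted with water; 10^-3 to 10^-6 M). They were held 24 h at 22 °C under a 12-h photoperiod, then moved to distilled water for 48 h more, and symptoms were scored visually.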

Cryptococcus neoformans [8] = test: Antifungal activity against Cryptococcus neoformans 14 after 48 hrs by broth micromethod assay; assay type: functional; procedure, shortened: as §1
Aspergillus flavus [9] = test: Antifungal activity against Aspergillus flavus ITEM 9 at 15 ug/disk by paper disk method; assay type: functional; settings: read-out: IZ; procedure, shortened: as §3
Botrytis cinerea [10] = test: Antifungal activity against Botrytis cinerea ITEM 966 at 15 ug/disk by paper disk method; assay type: functional; settings: read-out: IZ; procedure, shortened: as §3
Aspergillus flavus [11] = test: Antifungal activity against Aspergillus flavus 3 after 24 hrs by broth micromethod assay; assay type: functional; procedure, shortened: as §1
Fusarium verticillioides = test: Antifungal activity against Fusarium moniliforme ITEM 1497 at 15 ug/disk by paper disk method; assay type: functional; settings: read-out: IZ; procedure, shortened: as §3
Aspergillus fumigatus [12] = test: Antifungal activity against Aspergillus fumigatus 1 after 72 hrs by broth micromethod assay; assay type: functional; procedure, shortened: as §1
[13] = system: Cladosporium cladosporioides; test: Antifungal activity against Cladosporium cladosporioides ITEM 2079 at 15 ug/disk by paper disk method; assay type: functional; settings: read-out: IZ; procedure, shortened: as §3
Priestia megaterium = test: Antimicrobial activity against Bacillus megaterium at 30 ug/disk by agar diffusion method; assay type: functional, organism-based
Solanum lycopersicum [14] = test: Phytotoxicity in tomato leaf assessed as chlorosis in the leaf at 10^-4 M by tomato cutting assay; assay type: organism-based; settings: in vivo, 100 µM; procedure, shortened: as §5
Candida albicans [15] = test: Antifungal activity against Candida albicans Y01009 after 24 hrs by broth micromethod assay; assay type: functional; procedure, shortened: as §1
Ascochyta rabiei [16] = test: Antifungal activity against Ascochyta rabiei ITEM 466 at 5 ug/disk by paper disk method; assay type: functional, organism-based; procedure, shortened: as §3
Fusarium oxysporum [17] = test: Antifungal activity against Fusarium oxysporum ITEM 1462 at 15 ug/disk by paper disk method; assay type: functional; settings: read-out: IZ; procedure, shortened: as §3
Cicer arietinum [18] = test: Phytotoxicity against chickpea cells at 10^-5 M; assay type: organism-based; settings: 10 µM
Procedure, shortened: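 Cells came from 2-week-old chickpea leaves by enzyme digestion, washed in holding buffer at pH 5.55, and mixed 1:1 with compound (final 10^-5 to 10^-3 M in 1% MeOH). They were held 3 h at 25 °C in the dark, then stained with fluorescein diacetate. Viability was scored on 30 cells by fluorescence microscopy. Fusaric acid served as positive control; repeated twice.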

Rhodotorula mucilaginosa = test: Antifungal activity against Rhodotorula pilimanae at 15 ug/disk by […]; assay type: functional; settings: read-out: IZ
Aspergillus niger [19] = test: Antifungal activity against Aspergillus niger 2 after 72 hrs by broth micromethod assay; assay type: functional; procedure, shortened: as §1
Cryptococcus neoformans [20] = test: Antifungal activity against Cryptococcus neoformans at 50 ug/disk paper disk method; assay type: functional, organism-based
Fusarium oxysporum [21] = test: Antifungal activity against Fusarium oxysporum ITEM 149 at 15 ug/disk by paper disk method; assay type: functional; settings: read-out: IZ; procedure, shortened: as §3
Nakaseomyces glabratus [22] = test: Antifungal activity against Candida glabrata at 50 ug/disk by paper disk method; assay type: functional, organism-based
Cryptococcus neoformans [23] = test: Antifungal activity against Cryptococcus neoformans 13 after 72 hrs by broth micromethod assay; assay type: functional; procedure, shortened: as §1
Candida albicans [24] = test: Antifungal activity against Candida albicans 2 after 24 hrs by broth micromethod assay; assay type: functional; procedure, shortened: as §1
[25] = system: Colletotrichum gloeosporioides; test: Antifungal activity against Colletotrichum gloeosporioides ITEM 1729 at 15 ug/disk by paper disk method; assay type: functional; settings: read-out: IZ; procedure, shortened: as §3
Alternaria alternata [26] = test: Antifungal activity against Alternaria alternata ITEM 511 at 15 ug/disk by paper disk method; assay type: functional; settings: read-out: IZ; procedure, shortened: as §3
Ascochyta rabiei [27] = test: Antifungal activity against Ascochyta rabiei ITEM 1067 at 15 ug/disk by paper disk method; assay type: functional; settings: read-out: IZ; procedure, shortened: as §3
Candida albicans [28] = test: Antifungal activity against Candida albicans at 50 ug/disk by paper disk method; assay type: functional, organism-based
Solanum lycopersicum [29] = test: Stimulation of root elongation in tomato at 10^-5 M; assay type: functional, organism-based; procedure, shortened: as §4
Botrytis cinerea [30] = test: Antifungal activity against Botrytis cinerea at 15 ug/disk by paper disk method; assay type: functional; settings: read-out: IZ; procedure, shortened: as §3
Alternaria alternata [31] = test: Antifungal activity against Alternaria alternata ITEM 526 at 15 ug/disk by paper disk method; assay type: functional; settings: read-out: IZ; procedure, shortened: as §3
[32] = system: Fusarium oxysporum f. sp. lycopersici; test: Antifungal activity against Fusarium oxysporum f. sp. lycopersici ITEM 1462 at 15 ug/disk by paper disk method; assay type: functional; settings: read-out: IZ; procedure, shortened: as §3
Cladosporium cucumerinum = test: Antifungal activity against Cladosporium cucumerinum ITEM 2095 at 15 ug/disk by paper disk method; assay type: functional; settings: read-out: IZ; procedure, shortened: as §3
Cicer arietinum [33] = test: Phytotoxicity in chickpea leaf assessed as chlorosis in the leaf at 10^-3 M by leaf puncture assay; assay type: organism-based; settings: in vivo, 1000 µM
Procedure, shortened: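 Tomato and chickpea leaves were punctured and treated with toxin dissolved in MeOH and diluted with water (final 4% MeOH), tested from 10^-2 to 10^-7 M. Chlorosis and necrosis were recorded visually as spot symptoms.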

SMILES | Activity (Aspergillus fumigatus [1]) | Activity (Pichia kluyveri) | zone of inhibition at 15 µg/disc (Candida maltosa) | Activity (Nakaseomyces glabratus [2]) | Activity (Cryptococcus neoformans [3]) | Activity (Aspergillus niger [4]) | zone of inhibition at 15 µg/disc (Saccharomyces cerevisiae) | Activity (Solanum lycopersicum [5]) | zone of inhibition at 15 µg/disc (Alternaria alternata [6]) | Activity (Solanum lycopersicum [7]) | Activity (Cryptococcus neoformans [8]) | zone of inhibition at 15 µg/disc (Aspergillus flavus [9]) | zone of inhibition at 15 µg/disc (Botrytis cinerea [10]) | Activity (Aspergillus flavus [11]) | zone of inhibition at 15 µg/disc (Fusarium verticillioides) | Activity (Aspergillus fumigatus [12]) | zone of inhibition at 15 µg/disc [13] | Activity (Priestia megaterium) | Activity (Solanum lycopersicum [14]) | Activity (Candida albicans [15]) | other results
CCCCCCC(C)C/C(C)=C\C(/C=C(C)/C=C/C(O)C(C)(C)c1cc(O)c([C@@H]2O[C@@H](CO)C[C@@H](O)[C@@H]2O)c(=O)o1)CO (stereo not given in full) [FUSAPYRONE] | 1.56 µg/mL | 0 mm | 0 mm | >50 µg/mL | 3.12 µg/mL | 1.56 µg/mL | 0 mm | Not Active | 18.7 mm | Not Active | 3.12 µg/mL | 27.3 mm | 29.3 mm | 1.56 µg/mL | 20.1 mm | 1.56 µg/mL | 28.7 mm | inactive | Active | >50 µg/mL | Activity (Ascochyta rabiei [16]): Active; zone of inhibition at 15 µg/disc (Fusarium oxysporum [17]): 28.3 mm; Activity (Cicer arietinum [18]): Active; zone of inhibition at 15 µg/disc (Rhodotorula mucilaginosa): 0 mm; Activity (Aspergillus niger [19]): 1.56 µg/mL; Activity (Cryptococcus neoformans [20]): Active; zone of inhibition at 15 µg/disc (Fusarium oxysporum [21]): 27.7 mm; Activity (Nakaseomyces glabratus [22]): inactive; Activity (Cryptococcus neoformans [23]): 6.25 µg/mL; Activity (Candida albicans [24]): >50 µg/mL; zone of inhibition at 15 µg/disc [25]: 31.8 mm; zone of inhibition at 15 µg/disc (Alternaria alternata [26]): 18 mm; zone of inhibition at 15 µg/disc (Ascochyta rabiei [27]): 35.8 mm; Activity (Candida albicans [28]): inactive; Activity (Solanum lycopersicum [29]): Active; zone of inhibition at 15 µg/disc (Botrytis cinerea [30]): 30 mm; zone of inhibition at 15 µg/disc (Alternaria alternata [31]): 20.3 mm; zone of inhibition at 15 µg/disc [32]: 30 mm; zone of inhibition at 15 µg/disc (Cladosporium cucumerinum): 33.3 mm; Activity (Cicer arietinum [33]): Active
CCCCCCC(C)C/C(C)=C\C(C)/C=C(C)/C=C/C(O)C(C)(C)c1cc(O)c([C@@H]2O[C@@H](CO)C[C@@H](O)[C@@H]2O)c(=O)o1 (stereo not given in full) [DEXOYFUSAPYRONE] | 3.12 µg/mL | 0 mm | 0 mm | >50 µg/mL | 3.12 µg/mL | 1.56 µg/mL | 0 mm | Not Active | 10.5 mm | Not Active | 3.12 µg/mL | 12.4 mm | 13.5 mm | 1.56 µg/mL | 0 mm | 3.12 µg/mL | 16.2 mm | inactive | Active | >50 µg/mL | Activity (Ascochyta rabiei [16]): Active; zone of inhibition at 15 µg/disc (Fusarium oxysporum [17]): 0 mm; Activity (Cicer arietinum [18]): Active; zone of inhibition at 15 µg/disc (Rhodotorula mucilaginosa): 0 mm; Activity (Aspergillus niger [19]): 1.56 µg/mL; Activity (Cryptococcus neoformans [20]): Active; zone of inhibition at 15 µg/disc (Fusarium oxysporum [21]): 4 mm; Activity (Nakaseomyces glabratus [22]): inactive; Activity (Cryptococcus neoformans [23]): 6.25 µg/mL; Activity (Candida albicans [24]): >50 µg/mL; zone of inhibition at 15 µg/disc [25]: 13.8 mm; zone of inhibition at 15 µg/disc (Alternaria alternata [26]): 11 mm; zone of inhibition at 15 µg/disc (Ascochyta rabiei [27]): 12 mm; Activity (Candida albicans [28]): inactive; Activity (Solanum lycopersicum [29]): Active; zone of inhibition at 15 µg/disc (Botrytis cinerea [30]): 17 mm; zone of inhibition at 15 µg/disc (Alternaria alternata [31]): 11.7 mm; zone of inhibition at 15 µg/disc [32]: 4 mm; zone of inhibition at 15 µg/disc (Cladosporium cucumerinum): 13.5 mm; Activity (Cicer arietinum [33]): Active
